Test results: PubChem BioAssay
The source made the active and inactive calls.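 Rule for the calls, unless noted: active = viability at or under a set limit in both replicates, limit being median viability minus 3 SD (cut at about 48% in these data, passing the limit was not always enough); inconclusive = at or under the limit in just one replicate; inactive = at or above the limit in both replicates.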

What was measured:
[1] = reducers of endogenous Her2 protein level, primary screen, SKBR3 breast tumor cells, AlphaScreen, ATP viability (AID 461;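 active = Her2 level under about 52% in both replicate screens, with viability over 70% of control, limit read from the data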;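 for Her2 level: lower value means less Her2 protein in the cells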;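 for viability: percent of carrier control wells set as 100% viability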); conditions: 18-24 h, measured here: SKBR3 viability, ATP luminescence, at 10 µM
[2] = target: Receptor tyrosine-protein kinase erbB-2 (Homo sapiens) (UniProt P04626); test: as above; conditions: 18-24 h, at 10 µM, stronger effect = lower value
[3] = SK-BR-3 cell growth inhibitors, pilot screen, 24 h, human (AID 572;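 active = viability at or below 10% of carrier control in both of two separate runs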;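 note: compound exposure lasted between 18 and 24 h rather than exactly 24 h; 100% = carrier-treated control wells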); conditions: SK-BR-3 viability, CellTiter-Glo luminescence, at 10 µM, stronger effect = lower value
[4] = HUVEC growth inhibition – cell-based, human, primary screen (AID 575;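 active = viability at or below 30% in both replicate assays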;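 note: 100% = median of untreated cell wells with 0.1% DMSO on each plate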); conditions: HUVEC proliferation, CellTiter-Glo luminescence, 72 h; at 10 µM; stronger effect = lower value
Procedure, shortened: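 Assay system: primary human umbilical vein endothelial cells / Buffer or medium: endothelial basal medium with 2% FBS plus growth supplements / Compound dosing: one dose, 10 µM final, 0.1% DMSO / Timing: 72 h treatment at 37 °C / Signal: CTG luminescence / Benchmarks: 32 DMSO-only cell-control wells (high), 32 MePR drug-control wells (low) per plate / Plate: collagen-coated 384-well format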

[5] = growth inhibitors of H69AR lung tumor, primary screen, human, duplicate replicates (AID 580); conditions: H69AR lung tumor cells viability, ATP luminescence, 72 h; at 10 µM; stronger effect = lower value;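 note: 100% = mean luminescence of untreated wells and 0% = no signal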
[6] = reversal of MRP1-mediated doxorubicin resistance, pilot screen, H69AR cells, doxorubicin co-treatment (AID 601;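 active = viability loss from added drug above about 55%, and viability with drug at most 40%, in both replicates, limit read from the data, passing the limit was not always enough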); conditions: CellTiter-Glo, 72 h, at 10 µM; for differential viability (reversal): stronger effect = higher value
[7] = 384-well plate pilot, post-Golgi transport modulator project, inhibition of yeast transport mutant growth (AID 636; in the data active = inhibition above about 31%); conditions: absorbance 615 nm, about 18 h, stronger effect = higher value
[8] = growth suppression of yeast trafficking mutant, preliminary HTS, modulators of trafficking downstream of Golgi apparatus project, 1536-format plate, OD 615 nm (AID 637; in the data active = inhibition above about 30%); conditions: yeast transport mutant growth, absorbance 615 nm, 18 h; stronger effect = higher value
[9] = H69AR cells + 2 uM doxorubicin, measured here: viability with 2 uM doxorubicin, stronger effect = lower value
[10] = H69AR cells, compound alone cytotoxicity

Receptor tyrosine-protein kinase erbB-2 (Homo sapiens), sequence (P04626 whole entry, looked up): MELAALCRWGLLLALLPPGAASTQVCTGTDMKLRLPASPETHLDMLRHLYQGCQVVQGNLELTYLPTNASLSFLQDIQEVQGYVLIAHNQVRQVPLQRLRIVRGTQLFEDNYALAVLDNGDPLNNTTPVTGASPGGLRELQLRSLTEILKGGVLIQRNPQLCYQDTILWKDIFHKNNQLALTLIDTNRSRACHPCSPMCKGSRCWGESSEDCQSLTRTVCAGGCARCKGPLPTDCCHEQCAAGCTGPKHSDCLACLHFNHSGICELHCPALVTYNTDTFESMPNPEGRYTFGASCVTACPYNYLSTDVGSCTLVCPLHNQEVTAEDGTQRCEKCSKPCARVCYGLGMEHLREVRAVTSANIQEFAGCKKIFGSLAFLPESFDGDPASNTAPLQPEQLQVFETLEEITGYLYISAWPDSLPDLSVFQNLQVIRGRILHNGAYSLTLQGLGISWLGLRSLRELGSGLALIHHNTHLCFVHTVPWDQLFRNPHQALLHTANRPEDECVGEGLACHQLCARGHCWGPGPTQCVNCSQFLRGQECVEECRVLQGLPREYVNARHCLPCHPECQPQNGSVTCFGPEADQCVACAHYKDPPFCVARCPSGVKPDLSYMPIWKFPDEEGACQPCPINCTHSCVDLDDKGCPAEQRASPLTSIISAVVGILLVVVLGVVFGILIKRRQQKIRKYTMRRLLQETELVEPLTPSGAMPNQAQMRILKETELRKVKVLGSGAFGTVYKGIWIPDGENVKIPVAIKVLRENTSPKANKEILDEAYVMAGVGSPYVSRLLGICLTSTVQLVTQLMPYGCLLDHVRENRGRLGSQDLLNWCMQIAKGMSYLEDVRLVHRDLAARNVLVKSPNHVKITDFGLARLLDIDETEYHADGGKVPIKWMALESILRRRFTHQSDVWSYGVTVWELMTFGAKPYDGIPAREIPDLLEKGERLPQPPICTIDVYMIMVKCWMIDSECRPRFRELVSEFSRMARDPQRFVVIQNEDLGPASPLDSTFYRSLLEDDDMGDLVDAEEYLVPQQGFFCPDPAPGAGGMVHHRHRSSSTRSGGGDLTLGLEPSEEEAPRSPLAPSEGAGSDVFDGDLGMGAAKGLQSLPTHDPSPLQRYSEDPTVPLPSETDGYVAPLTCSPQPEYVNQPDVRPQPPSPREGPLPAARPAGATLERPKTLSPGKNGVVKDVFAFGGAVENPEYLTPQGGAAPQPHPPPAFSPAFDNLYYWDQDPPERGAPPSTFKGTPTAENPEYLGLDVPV

Compound | viability [1] [%] | Her2 level [2] | viability [3] | viability [4] | viability [5] | differential viability (reversal) ([6]; H69AR cells + 2 uM doxorubicin) | viability [6, 9] [%] | viability [6, 10] [%] | inhibition [7] | inhibition [8]
COc1ccc(NC(=O)CC2Oc3ccccc3NC2=O)cc1 (stereo not given) | 87.5 | 90% (inactive) | 87.5% (inactive) | 96.2% (inactive) | 97.6% (inactive) | 0.535% (inactive) | 97.1 | 97.6 | 0.27% (inactive) | -4.75% (inactive)
Cc1cc(C)n(-c2ccc(C(=O)Nc3ccc4c(c3)OCCO4)cc2)n1 | 93 | 77.5% (inactive) | 93% (inactive) | 62.2% (inactive) | 89% (inactive) | -6.18% (inactive) | 95.2 | 89 | 1.03% (inactive) | -2% (inactive)
Cc1cc(NC(=O)c2cnn3cccnc23)no1 | 101 | 108% (inactive) | 101% (inactive) | 97% (inactive) | 97.8% (inactive) | 4.21% (inactive) | 93.5 | 97.8 | -0.92% (inactive) | -5.65% (inactive)
CCCCCCn1c(SCCCC)nc2c1c(=O)[nH]c(=O)n2C | 93.5 | 99% (inactive) | 93.5% (inactive) | 72.7% (inactive) | 88.2% (inactive) | 0.76% (inactive) | 87.5 | 88.2 | -5.07% (inactive) | -5% (inactive)
COCCNC(=O)C(c1ccc(C)o1)N(Cc1ccc(F)cc1)C(=O)Cn1nnc2ccccc21 (stereo not given) | 89.5 | 95% (inactive) | 89.5% (inactive) | 95.7% (inactive) | 97.8% (inactive) | 3.14% (inactive) | 94.7 | 97.8 | 6.62% (inactive) | -1.31% (inactive)
Cc1ccc(S(=O)(=O)Nc2cc(C(=O)O)ccc2N2CCCCC2)cc1 | 112 | 112% (inactive) | 112% (inactive) | 101% (inactive) | 85.6% (inactive) | -1.99% (inactive) | 87.6 | 85.6 | -5.97% (inactive) | 6.07% (inactive)
Cc1cc2c(c(=O)o1)C(Cc1ccccc1)C(C#N)=C(N)O2 (stereo not given) | 94 | 96% (inactive) | 94% (inactive) | 87.2% (inactive) | 98.7% (inactive) | 21.6% (inactive) | 77.2 | 98.7 | 1.45% (inactive) | 1.8% (inactive)
Cc1cccc(NC2SC(=O)N(c3ccccc3)C2=O)c1 (stereo not given) | 100 | 81% (inactive) | 100% (inactive) | 88.9% (inactive) | 87.6% (inactive) | -10.4% (inactive) | 97.9 | 87.6 | -3.25% (inactive) | -5.5% (inactive)
COc1ccc(CNC(=O)CN(C(=O)c2ccc(CN3CCOCC3)o2)C2CCCC2)cc1 | 124 | 84.5% (inactive) | 124% (inactive) | 89% (inactive) | 93.1% (inactive) | 7.3% (inactive) | 85.8 | 93.1 | -1.87% (inactive) | 0.98% (inactive)
COCCn1c(SCC(=O)Nc2cccc(OC)c2)nnc1-c1ccc(Cl)cc1 | 98.5 | 71.5% (inactive) | 98.5% (inactive) | 97% (inactive) | 84.1% (inactive) | -5.18% (inactive) | 89.3 | 84.1 | -6.4% (inactive) | 0.98% (inactive)
Cn1c(=O)[nH]c(=O)c2c1nc(N(CCO)Cc1ccccc1)n2Cc1ccccc1Cl | 90.5 | 82.5% (inactive) | 90.5% (inactive) | 80.2% (inactive) | 81.6% (inactive) | 26% (inactive) | 55.6 | 81.6 | -5.47% (inactive) | 3.44% (inactive)
CC1=C(C#N)C(=O)NC(C)(C)C1 | 114 | 102% (inactive) | 114% (inactive) | 91.8% (inactive) | 89.3% (inactive) | 3.02% (inactive) | 86.3 | 89.3 | -6% (inactive) | 1.8% (inactive)
O=C(O)C1CC=CCC1C(=O)Nc1ccc(S(=O)(=O)N2CCCc3ccccc32)cc1 (stereo not given) | 85.5 | 88% (inactive) | 85.5% (inactive) | 64.4% (inactive) | 98.7% (inactive) | 4.55% (inactive) | 94.1 | 98.7 | -3.73% (inactive) | 0% (inactive)
O=S(=O)(c1ccc(F)c(Cl)c1)N1CCCC1 | 100 | 71% (inactive) | 100% (inactive) | 93.9% (inactive) | 92.2% (inactive) | 3.06% (inactive) | 89.2 | 92.2 | -5.68% (inactive) | 0.16% (inactive)
O=C(O)CCN1C(=O)c2ccccc2C1=O | 99 | 91% (inactive) | 99% (inactive) | 112% (inactive) | 97.5% (inactive) | -1.81% (inactive) | 99.4 | 97.5 | -2.24% (inactive) | 2.79% (inactive)
COc1ccc(-c2cc(C(=O)NCCc3ccccc3)no2)cc1OC | 102 | 85.5% (inactive) | 102% (inactive) | 92.3% (inactive) | 89.9% (inactive) | 3.29% (inactive) | 86.6 | 89.9 | -4.19% (inactive) | -12.7% (inactive)

Compound | viability [1] [%] | Her2 level [2] | viability [3] | viability [4] | viability [5] | differential viability (reversal) ([6]; H69AR cells + 2 uM doxorubicin) | viability [6, 9] [%] | viability [6, 10] [%] | inhibition [7] | inhibition [8]
COC(=O)c1nn(-c2ccc(-c3ccccc3)cc2)cc1O | 94 | 97% (inactive) | 94% (inactive) | 92.6% (inactive) | 89.2% (inactive) | 4.12% (inactive) | 85.1 | 89.2 | -4.27% (inactive) | -8.06% (inactive)
C/C(N)=C(/C#N)C(=O)COC(=O)c1cc(C)n(-c2ccc(F)cc2)c1C | 91 | 97.5% (inactive) | 91% (inactive) | 49.4% (inactive) | 98.1% (inactive) | -0.13% (inactive) | 98.2 | 98.1 | -4.53% (inactive) | -1.45% (inactive)
COC(=O)c1cn(C(=O)OC)c2ccccc12 | 96.5 | 102% (inactive) | 96.5% (inactive) | 85.1% (inactive) | 87.7% (inactive) | -0.61% (inactive) | 88.3 | 87.7 | -4.87% (inactive) | 4.1% (inactive)
CCNC(=O)N(C(=O)NCC)n1c(C)nnc1C | 100 | 90% (inactive) | 100% (inactive) | 105% (inactive) | 104% (inactive) | 18.7% (inactive) | 85.3 | 104 | -5.33% (inactive) | 1.48% (inactive)
O=C(NCc1cccs1)C1CC(=O)N(c2ccccc2)C1 (stereo not given) | 96.5 | 105% (inactive) | 96.5% (inactive) | 123% (inactive) | 111% (inactive) | 9.26% (inactive) | 101 | 111 | -0.13% (inactive) | -2.3% (inactive)
CC(C)(C)C(=O)/C=C(\N)c1ccccn1 | 102 | 94.5% (inactive) | 102% (inactive) | 119% (inactive) | 100% (inactive) | 2.67% (inactive) | 97.8 | 100 | -1.04% (inactive) | -4.92% (inactive)
O=C(O)Cn1cc2c(n1)CCCC2 | 96 | 98% (inactive) | 96% (inactive) | 93.9% (inactive) | 98% (inactive) | 3.98% (inactive) | 94 | 98 | -2% (inactive) | 5.41% (inactive)
CCCn1c(=N)n(CC(=O)c2cccs2)c2ccccc21 | 92 | 106% (inactive) | 92% (inactive) | 93.2% (inactive) | 91% (inactive) | -1.29% (inactive) | 92.3 | 91 | -7.33% (inactive) | -4.19% (inactive)
CC1CCN(C(=O)CSc2nc3ccccc3[nH]2)CC1 | 82 | 99.5% (inactive) | 82% (inactive) | 91.8% (inactive) | 109% (inactive) | 14.7% (inactive) | 94.6 | 109 | 0.26% (inactive) | 6% (inactive)
COc1ccc(-n2c(SCC#N)nc3ccccc3c2=O)cc1 | 77 | 106% (inactive) | 77% (inactive) | 93.5% (inactive) | 96.4% (inactive) | -12.8% (inactive) | 109 | 96.4 | 5.06% (inactive) | 3.28% (inactive)
O=C(COc1ccccc1F)NC1CC1 | 94.5 | 88.5% (inactive) | 94.5% (inactive) | 88.7% (inactive) | 107% (inactive) | 11.7% (inactive) | 95 | 107 | -6.58% (inactive) | -2.5% (inactive)
COc1ccc(N2CCN(CCCNC(=O)CC3Oc4ccc(C)cc4NC3=O)CC2)cc1 (stereo not given) | 87.5 | 99% (inactive) | 87.5% (inactive) | 88.9% (inactive) | 89.6% (inactive) | 0.915% (inactive) | 88.7 | 89.6 | -2.27% (inactive) | -2.62% (inactive)
O=C(N1CCCCCC1)N1CCN(S(=O)(=O)N2CCCCC2)CC1 | 101 | 91.5% (inactive) | 101% (inactive) | 99.5% (inactive) | 94% (inactive) | -5.71% (inactive) | 99.7 | 94 | -2.76% (inactive) | -2.26% (inactive)
CNC(=O)CN(C#N)c1nc(N(C)C)nc(N(C)C)n1 | 104 | 112% (inactive) | 104% (inactive) | 98.5% (inactive) | 92.8% (inactive) | 2.61% (inactive) | 90.2 | 92.8 | -4.93% (inactive) | -6.77% (inactive)
N#Cc1c(NC(=O)c2ccc(Br)o2)n(-c2ccccc2)c2nc3ccccc3nc12 | 86.5 | 77% (inactive) | 86.5% (inactive) | 71.1% (inactive) | 85.2% (inactive) | -0.255% (inactive) | 85.5 | 85.2 | -5.73% (inactive) | 2.46% (inactive)
